Experimental data from ChEMBL document CHEMBL3763086, “Salicylanilide N-monosubstituted carbamates: Synthesis and in vitro antimicrobial activity” (2016).

How the values were obtained:
Format in all cases: functional
Staphylococcus aureus [1] = test: Antibacterial activity against Staphylococcus aureus CCM 4516/08 after 24 hrs by microbroth dilution method; conditions: CCM 4516/08, 24 h
Method in brief: (§1)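 Microbroth dilution modified per M07-A07 in Mueller-Hinton broth, pH 7.4 (±0.2). Inoculum in sterile water adjusted to 0.5 McFarland. MIC taken as growth reduction of at least 90% (IC90) versus control, read visually and at 540 nm after 24 and 48 h incubation in the dark.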

Staphylococcus aureus [2] = test: Antibacterial activity against Staphylococcus aureus CCM 4516/08 after 48 hrs by microbroth dilution method; conditions: CCM 4516/08, 48 h
Method in brief: (§2)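 Microdilution broth method modified after M07-A07 in Mueller-Hinton broth adjusted to pH 7.4 (±0.2). Inoculum prepared in sterile water to 0.5 McFarland (1.5 × 10^8 CFU/mL). MIC taken as growth reduction versus control (IC95 per table header), read visually and spectrophotometrically at 540 nm after 24 and 48 h incubation in the dark.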

Staphylococcus aureus [3] = test: Antibacterial activity against methicillin-resistant Staphylococcus aureus H 5996/08 after 24 hrs by microbroth dilution method; conditions: H 5996/08, 24 h; method in brief: as §2
Staphylococcus aureus [4] = test: Antibacterial activity against methicillin-resistant Staphylococcus aureus H 5996/08 after 48 hrs by microbroth dilution method; conditions: H 5996/08, 48 h; method in brief: as §2
[5] = tested on: Staphylococcus epidermidis; test: Antibacterial activity against Staphylococcus epidermidis H 6966/08 after 24 hrs by microbroth dilution method; conditions: H 6966/08, 24 h; method in brief: as §1
[6] = tested on: Staphylococcus epidermidis; test: Antibacterial activity against Staphylococcus epidermidis H 6966/08 after 48 hrs by microbroth dilution method; conditions: H 6966/08, 48 h; method in brief: as §1
Enterococcus sp. [7] = test: Antibacterial activity against Enterococcus sp. J 14365/08 after 24 hrs by microbroth dilution method; conditions: J 14365/08, 24 h; method in brief: as §1
Enterococcus sp. [8] = test: Antibacterial activity against Enterococcus sp. J 14365/08 after 48 hrs by microbroth dilution method; conditions: J 14365/08, 48 h; method in brief: as §1
Escherichia coli [9] = test: Antibacterial activity against Escherichia coli CCM 4517 after 24 hrs by microbroth dilution method; conditions: CCM 4517, 24 h; method in brief: as §1
Escherichia coli [10] = test: Antibacterial activity against Escherichia coli CCM 4517 after 48 hrs by microbroth dilution method; conditions: CCM 4517, 48 h; method in brief: as §1
Klebsiella pneumoniae [11] = test: Antibacterial activity against Klebsiella pneumoniae D 11750/08 after 24 hrs by microbroth dilution method; conditions: D 11750/08, 24 h; method in brief: as §1
Klebsiella pneumoniae [12] = test: Antibacterial activity against Klebsiella pneumoniae D 11750/08 after 48 hrs by microbroth dilution method; conditions: D 11750/08, 48 h; method in brief: as §1
Klebsiella pneumoniae [13] = test: Antibacterial activity against ESBL-positive Klebsiella pneumoniae J 14368/08 after 24 hrs by microbroth dilution method; conditions: J 14368/08, 24 h; method in brief: as §1
Klebsiella pneumoniae [14] = test: Antibacterial activity against ESBL-positive Klebsiella pneumoniae J 14368/08 after 48 hrs by microbroth dilution method; conditions: J 14368/08, 48 h; method in brief: as §1
Candida albicans [15] = test: Antifungal activity against Candida albicans ATCC 44859 after 24 hrs by microbroth dilution method; conditions: ATCC 44859, 24 h
Candida albicans [16] = test: Antifungal activity against Candida albicans ATCC 44859 after 48 hrs by microbroth dilution method; conditions: ATCC 44859, 48 h
Candida tropicalis [17] = test: Antifungal activity against Candida tropicalis 156 after 24 hrs by microbroth dilution method; conditions: Candida tropicalis, 156, 24 h
Candida tropicalis [18] = test: Antifungal activity against Candida tropicalis 156 after 48 hrs by microbroth dilution method; conditions: Candida tropicalis, 156, 48 h
Pichia kudriavzevii [19] = test: Antifungal activity against Candida krusei E28 after 24 hrs by microbroth dilution method; conditions: E28, 24 h
Pichia kudriavzevii [20] = test: Antifungal activity against Candida krusei E28 after 48 hrs by microbroth dilution method; conditions: E28, 48 h
Nakaseomyces glabratus [21] = test: Antifungal activity against Candida glabrata 20/I after 24 hrs by microbroth dilution method
Nakaseomyces glabratus [22] = test: Antifungal activity against Candida glabrata 20/I after 48 hrs by microbroth dilution method
Trichosporon asahii [23] = test: Antifungal activity against Trichosporon asahii 1188 after 24 hrs by microbroth dilution method; conditions: Trichosporon asahii, 1188, 24 h
Trichosporon asahii [24] = test: Antifungal activity against Trichosporon asahii 1188 after 48 hrs by microbroth dilution method; conditions: Trichosporon asahii, 1188, 48 h
Lichtheimia corymbifera [25] = test: Antifungal activity against Absidia corymbifera 272 after 24 hrs by microbroth dilution method; conditions: Lichtheimia corymbifera, 272, 24 h
Lichtheimia corymbifera [26] = test: Antifungal activity against Absidia corymbifera 272 after 48 hrs by microbroth dilution method; conditions: Lichtheimia corymbifera, 272, 48 h
[27] = tested on: Trichophyton mentagrophytes; test: Antifungal activity against Trichophyton mentagrophytes 445 after 72 hrs by microbroth dilution method; conditions: Trichophyton mentagrophytes, 445, 72 h
[28] = tested on: Trichophyton mentagrophytes; test: Antifungal activity against Trichophyton mentagrophytes 445 after 120 hrs by microbroth dilution method; conditions: Trichophyton mentagrophytes, 445, 120 h

Measured: MIC

O=C(NC1CCCCC1)Oc1ccc(Cl)cc1C(=O)Nc1ccc(Cl)cc1
125 µM: Pichia kudriavzevii [19] | Pichia kudriavzevii [20] | Trichosporon asahii [23] | Trichosporon asahii [24] | Lichtheimia corymbifera [25] | Lichtheimia corymbifera [26]
1.95 µM: Staphylococcus aureus [1]
15.6 µM: Staphylococcus aureus [4]
3.9 µM: Staphylococcus aureus [3]
0.98 µM: [5] | [6]
7.81 µM: Staphylococcus aureus [2] | [27] | [28]
> 125 µM: all other assays above
